# Active and inactive are the calls of the source. The rule behind the calls is not given here.
# What was measured:
# [1] = species on record: Bos taurus; experiment: Inhibition of calf thymus DNA topoisomerase I assessed as relaxation of supercoiled DNA pBR322 at 100 ug/ml after 30 mins by agarose gel electrophoresis relative to camptothecin
# In short: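 Relaxation of 200 ng pBR322 supercoiled plasmid by 2 units calf thymus topo I, incubated with or without compound (20 mM DMSO stocks) for 30 min at 37 °C. Buffer: 35 mM Tris–HCl pH 8.0, 72 mM KCl, 5 mM MgCl2, 5 mM DTT, 2 mM spermidine, 0.01% BSA. The reaction was stopped with SDS/glycerol dye, then run on 1% agarose in TAE at 15 V for 6 h and stained.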
# [2] = system: SK-OV-3; experiment: Cytotoxicity against human SKOV3 cells by sulforhodamine B assay; type: functional, cell-based
# [3] = system: HCT-15; experiment: Cytotoxicity against human HCT15 cells by sulforhodamine B assay; type: functional, cell-based
# [4] = system: A549; experiment: Cytotoxicity against human A549 cells by sulforhodamine B assay; type: functional, cell-based
# [5] = system: SK-MEL-2; experiment: Cytotoxicity against human SK-MEL-2 cells by sulforhodamine B assay; type: functional, cell-based
# [6] = species on record: Bos taurus; experiment: Inhibition of calf thymus DNA topoisomerase I assessed as relaxation of supercoiled DNA pBR322 at 10 to 100 ug/ml after 30 mins by agarose gel electrophoresis
# In short: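 Relaxation of supercoiled pBR322 plasmid DNA (200 ng) by 2 units calf thymus topo I, incubated with or without compound at 37 °C for 30 min. Buffer: 35 mM Tris–HCl pH 8.0, 72 mM KCl, 5 mM MgCl2, 5 mM DTT, 2 mM spermidine, 0.01% BSA. Stopped with SDS/dye/glycerol solution. Run on 1% agarose gel in TAE at 15 V for 6 h, then stained. Compound stocks were 20 mM in DMSO.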
Compound,inhibition [1],IC50 [2],IC50 [3],IC50 [4],IC50 [5],inhibition [6]
CN(C)CCN(C)c1nc(-c2ccccc2)nc2ccccc12,Active,25.5 µg/mL,26.5 µg/mL,28.1 µg/mL,28.9 µg/mL,–
COc1cccc2c1C(=O)c1c(O)c3c(c(O)c1C2=O)C[C@@](O)(C(=O)CO)C[C@@H]3O[C@H]1C[C@H](N)[C@H](O)[C@H](C)O1 [DOXORUBICIN],–,0.08 µg/mL,0.05 µg/mL,–,0.09 µg/mL,–
CC[C@@]1(O)C(=O)OCc2c1cc1n(c2=O)Cc2cc3ccccc3nc2-1 [CAMPTOTHECIN],–,1.54 µg/mL,0.096 µg/mL,0.072 µg/mL,6.88 µg/mL,Active
CC(C)Nc1nc(-c2ccccc2)nc2ccccc12,Active,16.9 µg/mL,4.11 µg/mL,7.53 µg/mL,16.5 µg/mL,–
CNc1nc(-c2ccccc2)nc2ccccc12,inactive,33.6 µg/mL,21.2 µg/mL,29.3 µg/mL,24.4 µg/mL,–
c1ccc(-c2nc(N3CCOCC3)c3ccccc3n2)cc1,Active,57 µg/mL,51.8 µg/mL,52.8 µg/mL,65.2 µg/mL,–
c1ccc(-c2nc(NC3CCCCC3)c3ccccc3n2)cc1,Active,9.82 µg/mL,2.76 µg/mL,7.23 µg/mL,9.63 µg/mL,–
COC(=O)CNc1nc(-c2ccccc2)nc2ccccc12,Active,35.5 µg/mL,37.5 µg/mL,36.3 µg/mL,37.6 µg/mL,–
COCCNc1nc(-c2ccccc2)nc2ccccc12,Active,22.9 µg/mL,26.8 µg/mL,27.4 µg/mL,27.6 µg/mL,–
CCOC(=O)CCNc1nc(-c2ccccc2)nc2ccccc12.Cl,inactive,> 100 µg/mL,> 100 µg/mL,> 100 µg/mL,> 100 µg/mL,–
CN1CCN(c2nc(-c3ccccc3)nc3ccccc23)CC1,Active,26.8 µg/mL,22.4 µg/mL,26.9 µg/mL,37 µg/mL,–
CN1CCCN(c2nc(-c3ccccc3)nc3ccccc23)CC1,Active,26.1 µg/mL,20.1 µg/mL,24.1 µg/mL,36.5 µg/mL,–
Cl.c1ccc(CNc2nc(-c3ccccc3)nc3ccccc23)cc1,–,9.5 µg/mL,6.13 µg/mL,9.79 µg/mL,15.8 µg/mL,–
c1ccc(CNc2nc(-c3ccccc3)nc3ccccc23)cc1,–,31.7 µg/mL,13.9 µg/mL,15.1 µg/mL,31.2 µg/mL,–
